In brackets after ≈: the same amount, converted by molar mass. Each block holds one compound with its values, some of them ahead of it.
Tests used:
Dihydrofolate reductase = molecular target: T1, Dihydrofolate reductase (Homo sapiens, UniProt P00374); test: Inhibition of human dihydrofolate reductase
T1 sequence (P00374 whole entry): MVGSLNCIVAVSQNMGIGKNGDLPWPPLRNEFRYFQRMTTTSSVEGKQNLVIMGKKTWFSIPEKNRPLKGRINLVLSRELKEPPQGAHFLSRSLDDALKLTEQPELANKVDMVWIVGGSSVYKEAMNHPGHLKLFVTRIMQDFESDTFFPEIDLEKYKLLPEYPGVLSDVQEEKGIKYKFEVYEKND
Procedure, shortened: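 Purified human DHFR assayed spectrophotometrically at 25 °C by the fall in A340 on DHF reduction. Ki from steady-state kinetics.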

Thymidylate synthase [1] = molecular target: Thymidylate synthase (Homo sapiens, UniProt P04818); test: Inhibition of human thymidylate synthase
Listeria monocytogenes [2] = test: Antibacterial activity against Listeria monocytogenes 3; type: functional
Procedure, shortened: (§1)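 Wild-type strain panel (18 Gram-positive and Gram-negative strains). Bacteria grown in Mueller-Hinton broth at 37 °C for 24 h. Exponentially growing cultures diluted in sterile liquid medium to a final inoculum of about 1 × 10⁴ CFU/mL, then exposed to increasing compound concentrations. MIC taken as the lowest concentration with no evident bacterial growth.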

[3] = Specificity Index, Ki for human thymidylate synthase/Ki for Lactobacillus casei thymidylate synthase
Listeria monocytogenes [4] = test: Antibacterial activity against Listeria monocytogenes 7; type: functional; procedure, shortened: as §1
[5] = tested on: Staphylococcus saprophyticus; test: Antibacterial activity against Staphylococcus saprophyticus ATCC 15305; type: functional; procedure, shortened: as §1
Staphylococcus aureus [6] = test: Antibacterial activity against Staphylococcus aureus 343; type: functional; procedure, shortened: as §1
Thymidylate synthase [7] = molecular target: T2, Thymidylate synthase (Cryptococcus neoformans var. neoformans B-3501A, UniProt P0CS13); test: Inhibition of Cryptococcus neoformans thymidylate synthase
T2 sequence (P0CS13 whole entry): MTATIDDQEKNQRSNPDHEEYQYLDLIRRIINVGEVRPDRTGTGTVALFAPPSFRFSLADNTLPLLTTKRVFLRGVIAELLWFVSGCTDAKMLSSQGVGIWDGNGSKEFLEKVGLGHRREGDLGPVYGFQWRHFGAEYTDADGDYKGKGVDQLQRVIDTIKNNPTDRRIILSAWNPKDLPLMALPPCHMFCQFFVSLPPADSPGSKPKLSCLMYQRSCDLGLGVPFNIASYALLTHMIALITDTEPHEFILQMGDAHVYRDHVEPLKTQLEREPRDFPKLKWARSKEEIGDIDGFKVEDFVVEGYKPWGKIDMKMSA

Enterococcus faecalis = test: Antibacterial activity against Enterococcus faecalis ATCCC29212; type: functional; procedure, shortened: as §1
Staphylococcus aureus [8] = test: Antibacterial activity against Staphylococcus aureus ATCC 29213; type: functional; procedure, shortened: as §1
Homo sapiens = species: Homo sapiens; test: Selectivity Index, Ki for human dihydrofolate reductase/Ki for human thymidylate synthase
Listeria monocytogenes [9] = test: Antibacterial activity against Listeria monocytogenes 4; type: functional; procedure, shortened: as §1
Escherichia coli [10] = test: Antibacterial activity against Escherichia coli 256; type: functional; procedure, shortened: as §1
Citrobacter = test: Antibacterial activity against Citrobacter 224; type: functional; procedure, shortened: as §1
Listeria monocytogenes [11] = test: Antibacterial activity against Listeria monocytogenes ATCC 4428; type: functional; procedure, shortened: as §1
[12] = Specificity Index, Ki for human thymidylate synthase/Ki for Escherichia coli thymidylate synthase
[13] = Specificity Index, Ki for human thymidylate synthase/Ki for Cryptococcus neoformans thymidylate synthase
Procedure, shortened: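 Specificity index is Ki of hTS divided by Ki of the pathogen TS (LcTS, EcTS or CnTS). Each enzyme was purified to >95% and assayed spectrophotometrically at 340 nm, 20 °C. Buffer was TES 50 mM pH 7.4 with MgCl2, formaldehyde, EDTA and 2-mercaptoethanol, plus dUMP 100 µM, mTHF 140 µM and enzyme 0.07 µM.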

[14] = tested on: Staphylococcus haemolyticus; test: Antibacterial activity against Staphylococcus haemolyticus ATCC 2997; type: functional; procedure, shortened: as §1
Listeria monocytogenes [15] = test: Antibacterial activity against Listeria monocytogenes 5; type: functional; procedure, shortened: as §1
Thymidylate synthase [16] = molecular target: T3, Thymidylate synthase (Lactobacillus casei, UniProt P00469); test: Inhibition of Lactobacillus casei thymidylate synthase; set-up: species or system Lacticaseibacillus casei
T3 sequence (P00469 whole entry): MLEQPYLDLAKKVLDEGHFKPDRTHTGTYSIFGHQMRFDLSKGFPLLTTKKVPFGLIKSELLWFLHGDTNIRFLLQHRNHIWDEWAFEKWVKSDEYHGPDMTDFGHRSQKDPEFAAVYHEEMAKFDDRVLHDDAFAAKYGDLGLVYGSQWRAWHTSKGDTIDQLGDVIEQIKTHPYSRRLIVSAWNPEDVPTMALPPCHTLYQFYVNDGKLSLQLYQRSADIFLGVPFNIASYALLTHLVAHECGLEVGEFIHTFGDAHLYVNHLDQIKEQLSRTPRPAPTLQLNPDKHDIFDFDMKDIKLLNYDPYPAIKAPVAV

Staphylococcus aureus [17] = test: Antibacterial activity against Staphylococcus aureus K28; type: functional; procedure, shortened: as §1
Thymidylate synthase [18] = molecular target: Thymidylate synthase (Escherichia coli, UniProt C3SWJ7); test: Inhibition of Escherichia coli thymidylate synthase
Listeria monocytogenes [19] = test: Antibacterial activity against Listeria monocytogenes 6; type: functional; procedure, shortened: as §1
Listeria monocytogenes [20] = test: Antibacterial activity against Listeria monocytogenes 8; type: functional; procedure, shortened: as §1
Staphylococcus aureus [21] = test: Antibacterial activity against Staphylococcus aureus 341; type: functional; procedure, shortened: as §1
Streptococcus = test: Antibacterial activity against Streptococcus 42; type: functional; procedure, shortened: as §1
Escherichia coli [22] = test: Antibacterial activity against Escherichia coli 292; type: functional; procedure, shortened: as §1
Vero [23] = test: Cytotoxicity against Vero cells measured as percent of cell growth at 25 mg/L relative to control by MTT assay; type: functional, Chlorocebus sabaeus
Procedure, shortened: (§2)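 VERO cells grown in MEM with 5% heat-inactivated (56 °C, 30 min) FCS, penicillin, streptomycin and L-glutamine. Cultures were watched for 2 days and live cells counted. Cells were then exposed to increasing compound concentrations; wells with cells only served as control. After 24 h, mitochondrial dehydrogenase activity was read by MTT. Trypan blue exclusion was also run.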

Vero [24] = test: Cytotoxicity against Vero cells measured as percent of cell growth at 6.25 mg/L relative to control by MTT assay; type: functional, Chlorocebus sabaeus; procedure, shortened: as §2
Vero [25] = test: Cytotoxicity against Vero cells measured as percent of cell growth at 50 mg/L relative to control by MTT assay; type: functional, Chlorocebus sabaeus; procedure, shortened: as §2
Vero [26] = test: Cytotoxicity against Vero cells measured as percent of cell growth at 1.56 mg/L relative to control by MTT assay; type: functional, Chlorocebus sabaeus; procedure, shortened: as §2
Vero [27] = test: Cytotoxicity against Vero cells measured as percent of cell growth at 3.12 mg/L relative to control by MTT assay; type: functional, Chlorocebus sabaeus; procedure, shortened: as §2
Vero [28] = test: Cytotoxicity against Vero cells measured as percent of cell growth at 12.05 mg/L relative to control by MTT assay; type: functional, Chlorocebus sabaeus; procedure, shortened: as §2

Thymidylate synthase (Escherichia coli, UniProt C3SWJ7), sequence (C3SWJ7 whole entry): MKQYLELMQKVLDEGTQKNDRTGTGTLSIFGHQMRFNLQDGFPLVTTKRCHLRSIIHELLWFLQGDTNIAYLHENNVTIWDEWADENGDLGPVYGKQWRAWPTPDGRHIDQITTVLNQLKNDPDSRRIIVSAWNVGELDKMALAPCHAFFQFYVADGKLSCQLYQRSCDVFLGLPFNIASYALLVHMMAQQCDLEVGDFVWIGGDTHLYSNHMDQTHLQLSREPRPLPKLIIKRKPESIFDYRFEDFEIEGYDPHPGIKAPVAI
Thymidylate synthase (Homo sapiens, UniProt P04818), sequence (P04818 whole entry): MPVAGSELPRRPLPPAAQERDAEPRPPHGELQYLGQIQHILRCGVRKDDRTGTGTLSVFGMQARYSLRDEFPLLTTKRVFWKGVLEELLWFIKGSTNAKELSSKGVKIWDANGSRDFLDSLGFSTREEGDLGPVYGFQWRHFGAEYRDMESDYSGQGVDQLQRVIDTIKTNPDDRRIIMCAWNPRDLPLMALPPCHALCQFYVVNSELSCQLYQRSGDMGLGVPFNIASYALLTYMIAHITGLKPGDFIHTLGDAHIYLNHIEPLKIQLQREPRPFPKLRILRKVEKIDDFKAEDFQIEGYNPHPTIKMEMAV

Ki (Dihydrofolate reductase): 13 µM
SMILES: Cc1cc(O)c(C(C)C)cc1C1(c2cc(C(C)C)c(O)cc2C)OC(=O)c2ccc3ccccc3c21

SMILES: O=C1OC(c2ccc(O)cc2)(c2ccc(O)c(Br)c2)c2cccc3cccc1c23 (stereo not given)
Ki (Thymidylate synthase [1]): > 132 µM
MIC (Listeria monocytogenes [2]): 10 µg/mL (≈ 22.4 µM)
Ratio Ki [3]: > 132
MIC (Listeria monocytogenes [4]): 10 µg/mL (≈ 22.4 µM)
MIC [5]: 10 µg/mL (≈ 22.4 µM)
MIC (Staphylococcus aureus [6]): 10 µg/mL (≈ 22.4 µM)
Ki (Thymidylate synthase [7]): 5.2 µM
MIC (Enterococcus faecalis): 25 µg/mL (≈ 55.9 µM)
MIC (Staphylococcus aureus [8]): 10 µg/mL (≈ 22.4 µM)
Selectivity index (Homo sapiens): < 0.02
MIC (Listeria monocytogenes [9]): 10 µg/mL (≈ 22.4 µM)
MIC (Escherichia coli [10]): > 50 µg/mL
MIC (Citrobacter): > 50 µg/mL
MIC (Listeria monocytogenes [11]): 10 µg/mL (≈ 22.4 µM)
Ratio Ki [12]: > 330
Ratio Ki [13]: > 25
MIC [14]: 10 µg/mL (≈ 22.4 µM)
MIC (Listeria monocytogenes [15]): 10 µg/mL (≈ 22.4 µM)
Ki (Thymidylate synthase [16]): 1 µM
MIC (Staphylococcus aureus [17]): 25 µg/mL (≈ 55.9 µM)
Ki (Thymidylate synthase [18]): 0.4 µM
MIC (Listeria monocytogenes [19]): 10 µg/mL (≈ 22.4 µM)
MIC (Listeria monocytogenes [20]): 25 µg/mL (≈ 55.9 µM)
Ki (Dihydrofolate reductase): 3.4 µM
MIC (Staphylococcus aureus [21]): 25 µg/mL (≈ 55.9 µM)
MIC (Streptococcus): 10 µg/mL (≈ 22.4 µM)
MIC (Escherichia coli [22]): > 50 µg/mL

Ki (Thymidylate synthase [1]): 5.7 µM
Ratio Ki [3]: 3
Ki (Thymidylate synthase [7]): 3.3 µM
Selectivity index (Homo sapiens): 5
Ratio Ki [12]: 1
Ratio Ki [13]: 2
Ki (Thymidylate synthase [16]): 2 µM
Ki (Thymidylate synthase [18]): 5.3 µM
Ki (Dihydrofolate reductase): 28 µM
SMILES: O=C1OC(c2cc(Cl)c(O)c(Cl)c2)(c2cc(Cl)c(O)c(Cl)c2)c2cccc3cccc1c23

Ki (Thymidylate synthase [1]): 4.7 µM
MIC (Listeria monocytogenes [2]): 2.5 µg/mL (≈ 4.75 µM)
Ratio Ki [3]: 1
MIC (Listeria monocytogenes [4]): 1 µg/mL (≈ 1.9 µM)
MIC [5]: 5 µg/mL (≈ 9.5 µM)
MIC (Staphylococcus aureus [6]): 5 µg/mL (≈ 9.5 µM)
Ki (Thymidylate synthase [7]): 13 µM
MIC (Enterococcus faecalis): 10 µg/mL (≈ 19 µM)
MIC (Staphylococcus aureus [8]): 5 µg/mL (≈ 9.5 µM)
Selectivity index (Homo sapiens): 3
MIC (Listeria monocytogenes [9]): 5 µg/mL (≈ 9.5 µM)
MIC (Escherichia coli [10]): > 50 µg/mL
MIC (Citrobacter): > 50 µg/mL
MIC (Listeria monocytogenes [11]): 5 µg/mL (≈ 9.5 µM)
Ratio Ki [12]: 5
Ratio Ki [13]: 0.4
MIC (Listeria monocytogenes [15]): 5 µg/mL (≈ 9.5 µM)
Ki (Thymidylate synthase [16]): 6.8 µM
MIC (Staphylococcus aureus [17]): 5 µg/mL (≈ 9.5 µM)
Ki (Thymidylate synthase [18]): 0.9 µM
MIC (Listeria monocytogenes [19]): 5 µg/mL (≈ 9.5 µM)
MIC (Listeria monocytogenes [20]): 5 µg/mL (≈ 9.5 µM)
Ki (Dihydrofolate reductase): 15 µM
MIC (Staphylococcus aureus [21]): 5 µg/mL (≈ 9.5 µM)
MIC (Streptococcus): 5 µg/mL (≈ 9.5 µM)
MIC (Escherichia coli [22]): > 50 µg/mL
SMILES: O=C1OC(c2ccc(O)c(Br)c2)(c2ccc(O)c(Br)c2)c2cccc3cccc1c23
Activity (Vero [23]): 84%
Activity (Vero [24]): 100%
Activity (Vero [25]): 41%
MIC [14]: 5 µg/mL (≈ 9.5 µM)
Activity (Vero [26]): 100%
Activity (Vero [27]): 100%
Activity (Vero [28]): 100%

SMILES: O=C1OC(c2ccc(O)cc2)(c2ccc(O)cc2)c2c1ccc1ccccc21
Ki (Thymidylate synthase [1]): > 132 µM
Ratio Ki [3]: > 12
Ki (Thymidylate synthase [7]): 0.4 µM
Selectivity index (Homo sapiens): < 1
Ratio Ki [12]: > 30
Ratio Ki [13]: > 330
Ki (Thymidylate synthase [18]): 4.4 µM

Ki (Thymidylate synthase [7]): 8.1 µM
SMILES: O=C1OC(c2ccc(O)c(Cl)c2)(c2ccc(O)c(Cl)c2)c2ccc3ccccc3c21

Ratio Ki [3]: > 20
Ki (Thymidylate synthase [7]): 2.7 µM
Selectivity index (Homo sapiens): < 0.2
Ratio Ki [12]: > 147
Ratio Ki [13]: > 49
Ki (Thymidylate synthase [18]): 0.9 µM
Ki (Dihydrofolate reductase): 33 µM
SMILES: O=C1OC(c2ccc(O)c(Br)c2)(c2ccc(O)c(Br)c2)c2c1ccc1ccccc21
